Measurements published in ChEMBL document CHEMBL4257553, “Novel organophosphorus aminopyrimidines as unique structural DNA-targeting membrane active inhibitors towards drug-resistant methicillin-resistant Staphylococcus aureus” (Medchemcomm, 2018).
In brackets after ≈: the same amount, converted by molar mass. Activity calls are given as the source filed them. No cut-off for these calls is given here.

How the values were obtained:
Klebsiella pneumoniae = test: Antibacterial activity against Klebsiella pneumoniae after 24 hrs by microbroth dilution method; type: functional
Outline: (§1)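 Tested by CLSI-standard broth microdilution against a panel of eleven bacterial strains, Gram-positive and Gram-negative, including MRSA.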

Pseudomonas aeruginosa [1] = test: Antibacterial activity against Pseudomonas aeruginosa after 24 hrs by microbroth dilution method; type: functional; outline: as §1
Escherichia coli [2] = test: Antibacterial activity against Escherichia coli ATCC 25922 after 24 hrs by microbroth dilution method; type: functional; settings: ATCC 25922, 24 h; outline: as §1
Staphylococcus aureus [3] = test: Antibacterial activity against Staphylococcus aureus ATCC 29213 after 24 hrs by microbroth dilution method; type: functional; settings: ATCC 29213, 24 h; outline: as §1
Staphylococcus aureus [4] = test: Antibacterial activity against Staphylococcus aureus after 24 hrs by microbroth dilution method; type: functional; outline: as §1
Aspergillus fumigatus [5] = test: Potency index, ratio of fluconazole MIC to compound MIC for antifungal activity against Aspergillus fumigatus; type: functional
Pseudomonas aeruginosa [6] = test: Antibacterial activity against Pseudomonas aeruginosa ATCC 27853 after 24 hrs by microbroth dilution method; type: functional; settings: ATCC 27853, 24 h; outline: as §1
Aspergillus fumigatus [7] = test: Antifungal activity against Aspergillus fumigatus after 24 hrs by microbroth dilution method; type: functional
Staphylococcus aureus [8] = test: Antibacterial activity against Staphylococcus aureus ATCC 25923 after 24 hrs by microbroth dilution method; type: functional; settings: ATCC 25923, 24 h; outline: as §1
Staphylococcus aureus [9] = test: Antibacterial activity against methicillin resistant Staphylococcus aureus after 24 hrs by microbroth dilution method; type: functional; outline: as §1
Enterococcus faecalis = test: Antibacterial activity against Enterococcus faecalis after 24 hrs by microbroth dilution method; type: functional; outline: as §1
Escherichia coli [10] = test: Antibacterial activity against Escherichia coli after 24 hrs by microbroth dilution method; type: functional; outline: as §1
Acinetobacter baumannii = test: Antibacterial activity against Acinetobacter baumannii after 24 hrs by microbroth dilution method; type: functional; outline: as §1
DNA [11] = test: Binding affinity to methicillin resistant Staphylococcus aureus DNA by absorption spectra analysis; type: nucleic-acid assay
Staphylococcus aureus [12] = test: Antibacterial activity against methicillin resistant Staphylococcus aureus after 16 serial passages measured after 12 hrs by microbroth dilution method; type: functional, organism-based
Outline: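 MRSA standard strain passaged serially with compound. Each passage starts from the bacteria grown at sub-MIC (0.5 × MIC), and the MIC is redetermined by the broth microdilution method at every passage.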

Staphylococcus aureus [13] = test: Bactericidal activity against methicillin resistant Staphylococcus aureus assessed as reduction in bacterial load at 6 times MIC up to 1 hr by time kill assay; type: functional
Outline: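 MRSA grown 6 h at 37 °C and diluted to about 1.8 × 10^5 CFU/mL. Compound added at MIC and 6 × MIC, then incubated at 37 °C. Samples taken at 0, 30, 60, 90, 120, 240, 360 and 420 min, diluted 10-fold serially in 0.9% saline, plated on agar and counted after 24 h at 37 °C.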

[14] = Cytotoxicity against mouse L929 cells assessed as cell viability up to 128 ug/ml after 48 hrs by MTT assay relative to control; type: cell-based; settings: read-out: Activity
Outline: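 Mouse fibroblast L929 cells grown in DMEM with 10% serum and 1% penicillin/streptomycin at 37 °C, 5% CO2, seeded and cultured 24 h. Compound diluted in medium and tested in triplicate at 0, 4, 8, 16, 32, 64, 128, 256 and 512 μg/mL for 48 h. MTT in PBS added for 3–4 h, formazan dissolved in DMSO, absorbance read at 570 nm (also stated 490 nm).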

DNA [15] = test: Binding affinity to methicillin resistant Staphylococcus aureus DNA assessed as hypochromic effect up to 3.5 x 10^-5mol/L by absorption spectra analysis; type: nucleic-acid assay
DNA [16] = test: Inhibition of neutral red dye binding to methicillin resistant Staphylococcus aureus DNA up to 3.5 x 10^-5mol/L by UV-Visible absorption spectra analysis; type: nucleic-acid assay
Outline: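 MRSA genomic DNA with A260/A280 > 1.8 in Tris-HCl buffer pH 7.4, combined with aqueous neutral red dye stock. Competitive displacement followed by UV-vis absorption spectroscopy.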

Cell membrane = test: Binding affinity to methicillin resistant Staphylococcus aureus cell membrane assessed as induction of membrane permeabilization at 12 times MIC measured for 10 to 70 mins by propidium iodide dye based fluorescence assay
Outline: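 MRSA cultured 12 h at 37 °C, centrifuged, washed and resuspended in 5 mM glucose/5 mM HEPES (1:1). Compound (12 × MIC) added to cuvette with cells and propidium iodide. PI uptake followed as fluorescence increase (ex 535 nm, em 617 nm).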

Structure (SMILES) | MIC (Klebsiella pneumoniae) [µg/mL] | MIC (Pseudomonas aeruginosa [1]) [µg/mL] | MIC (Escherichia coli [2]) [µg/mL] | MIC (Staphylococcus aureus [3]) [µg/mL] | MIC (Staphylococcus aureus [4]) [µg/mL] | Ratio (Aspergillus fumigatus [5]) | MIC (Pseudomonas aeruginosa [6]) [µg/mL] | MIC (Aspergillus fumigatus [7]) [µg/mL] | MIC (Staphylococcus aureus [8]) [µg/mL] | MIC (Staphylococcus aureus [9]) [µg/mL] | MIC (Enterococcus faecalis) [µg/mL] | MIC (Escherichia coli [10]) [µg/mL] | MIC (Acinetobacter baumannii) [µg/mL] | K (DNA [11]) [×10³ L/mol] | Activity (Staphylococcus aureus [12]) | Activity (Staphylococcus aureus [13]) [deltalog10CFU/ml] | viability at 48 h [14] [%] | Activity (DNA [15]) | inhibition (DNA [16]) | Activity (Cell membrane)
CCOP(=O)(OCC)C(Nc1ncccn1)c1ccc(F)cc1 (stereo not given) | 128 (≈ 377 µM) | 128 (≈ 377 µM) | 256 (≈ 754 µM) | 256 (≈ 754 µM) | 256 (≈ 754 µM) | 16 | 64 (≈ 189 µM) | > 16 | 64 (≈ 189 µM) | 256 (≈ 754 µM) | 64 (≈ 189 µM) | 256 (≈ 754 µM) | 128 (≈ 377 µM) |  |  |  |  |  |  | 
CCCCCn1c(CCCC)nc(Cl)c1C(Nc1ncccn1)P(=O)(OCC)OCC (stereo not given) | 8 (≈ 17 µM) | 64 (≈ 136 µM) | 16 (≈ 33.9 µM) | 64 (≈ 136 µM) | 64 (≈ 136 µM) | 16 | 64 (≈ 136 µM) | > 16 | 32 (≈ 67.8 µM) | 4 (≈ 8.48 µM) | 8 (≈ 17 µM) | 128 (≈ 271 µM) | 32 (≈ 67.8 µM) | 6.84 | Active | >3 | ≤ 80 | Active | Active | Active
CCOP(=O)(OCC)C(Nc1ncccn1)c1ccccc1Cl (stereo not given) | 32 (≈ 89.9 µM) | 128 (≈ 360 µM) | 64 (≈ 180 µM) | 128 (≈ 360 µM) | 128 (≈ 360 µM) | 16 | 128 (≈ 360 µM) | > 16 | 128 (≈ 360 µM) | 8 (≈ 22.5 µM) | 128 (≈ 360 µM) | 256 (≈ 720 µM) | 128 (≈ 360 µM) |  |  |  |  |  |  | 
CCCCc1nc(Cl)c(C(Nc2ncccn2)P(=O)(OCC)OCC)n1CCC (stereo not given) | 64 (≈ 144 µM) | 128 (≈ 288 µM) | 128 (≈ 288 µM) | 128 (≈ 288 µM) | 256 (≈ 577 µM) | 16 | 128 (≈ 288 µM) | > 16 | 64 (≈ 144 µM) | 8 (≈ 18 µM) | 128 (≈ 288 µM) | 256 (≈ 577 µM) | 64 (≈ 144 µM) |  |  |  |  |  |  | 
O=[N+]([O-])c1ccc(C(Nc2ncccn2)P(=O)(O)O)cc1 (stereo not given) | 256 (≈ 825 µM) | 128 (≈ 413 µM) | 128 (≈ 413 µM) | 128 (≈ 413 µM) | 128 (≈ 413 µM) | 16 | 256 (≈ 825 µM) | > 16 | 128 (≈ 413 µM) | 128 (≈ 413 µM) | 128 (≈ 413 µM) | 128 (≈ 413 µM) | 256 (≈ 825 µM) |  |  |  |  |  |  | 
Cc1ccc(C(Nc2ncccn2)P(=O)(O)O)cc1 (stereo not given) | 128 (≈ 458 µM) | 128 (≈ 458 µM) | 256 (≈ 917 µM) | 256 (≈ 917 µM) | 256 (≈ 917 µM) | 16 | 256 (≈ 917 µM) | > 16 | 128 (≈ 458 µM) | 256 (≈ 917 µM) | 256 (≈ 917 µM) | 128 (≈ 458 µM) | 256 (≈ 917 µM) |  |  |  |  |  |  | 
CCCCc1nc(Cl)c(C(Nc2ncccn2)P(=O)(OCC)OCC)n1CC (stereo not given) | 128 (≈ 298 µM) | 256 (≈ 596 µM) | 256 (≈ 596 µM) | 256 (≈ 596 µM) | 512 (≈ 1190 µM) | 16 | 256 (≈ 596 µM) | > 16 | 128 (≈ 298 µM) | 256 (≈ 596 µM) | 64 (≈ 149 µM) | 256 (≈ 596 µM) | 256 (≈ 596 µM) |  |  |  |  |  |  | 
CCOP(=O)(OCC)C(Nc1ncccn1)c1ccc2c(c1)c1cc(C=O)ccc1n2CC (stereo not given) | 256 (≈ 549 µM) | 256 (≈ 549 µM) | 256 (≈ 549 µM) | 256 (≈ 549 µM) | 256 (≈ 549 µM) | 16 | 256 (≈ 549 µM) | > 16 | 256 (≈ 549 µM) | 128 (≈ 274 µM) | 16 (≈ 34.3 µM) | 512 (≈ 1100 µM) | 128 (≈ 274 µM) |  |  |  |  |  |  | 
CCn1cc(C(=O)O)c(=O)c2cc(F)c(N3CCNCC3)cc21 [NORFLOXACIN] | 4 (≈ 12.5 µM) | 2 (≈ 6.26 µM) | 8 (≈ 25.1 µM) | 2 (≈ 6.26 µM) | 0.5 (≈ 1.57 µM) |  | 0.5 (≈ 1.57 µM) |  | 1 (≈ 3.13 µM) | 8 (≈ 25.1 µM) | 4 (≈ 12.5 µM) | 16 (≈ 50.1 µM) | 8 (≈ 25.1 µM) |  |  |  |  |  |  | 
CCOP(=O)(OCC)C(Nc1ncccn1)c1c[nH]c2ccccc12 (stereo not given) | 64 (≈ 178 µM) | 256 (≈ 710 µM) | 256 (≈ 710 µM) | 128 (≈ 355 µM) | 256 (≈ 710 µM) | 16 | 256 (≈ 710 µM) | > 16 | 256 (≈ 710 µM) | 4 (≈ 11.1 µM) | 256 (≈ 710 µM) | 256 (≈ 710 µM) | 128 (≈ 355 µM) |  |  |  |  |  |  | 
